Test results: ChEMBL document CHEMBL3271988, “Nitrogen analogues of 1,4-benzoquinones. Activities against the ascitic sarcoma 180 of mice” (J Med Chem, 1978)
Calls of active or inactive are those of the source. The calls are words filed in the database; no cut-off is given here.

Tests used:
Sarcoma-180 [1] = assay: Antitumor activity against mouse Sarcoma 180 cells allografted in Swiss mouse assessed as survival time at 10 mg/kg, ip three doses were given at 24 hrs interval starting 24 hrs after allograft injection relative to control; format: functional; conditions: route intraperitoneal
Method in brief: (§1)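 Swiss mice inoculated ip with 10^6 ascitic sarcoma 180 cells. Compound given ip daily ×3 at 24-h intervals, starting 24 h after inoculation. Controls received isotonic saline on the same schedule; 6 mice per group. Mice alive at 60 days counted as 60 days in mean survival (±SD).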

Sarcoma-180 [2] = assay: Antitumor activity against mouse Sarcoma 180 cells allografted in Swiss mouse at 10 mg/kg, ip three doses were given at 24 hrs interval starting 24 hrs after allograft injection relative to control; format: functional; conditions: route intraperitoneal
Method in brief: (§2)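 Swiss mice received 10^6 ascitic sarcoma 180 cells ip, then three ip doses 24 h apart starting at 24 h. Controls got isotonic salt solution on the same schedule. T/C% is mean survival time of treated over controls (6 mice per group).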

Sarcoma-180 [3] = assay: Antitumor activity against mouse Sarcoma 180 cells allografted in Swiss mouse assessed as weight gain at 10 mg/kg, ip three doses were given at 24 hrs interval starting 24 hrs after allograft injection measured after 3 days relative to control; format: functional; conditions: route intraperitoneal
Method in brief: (§3)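 Ascitic sarcoma 180 model in Swiss mice: 10^6 cells ip, then three ip doses at 24-h intervals beginning 24 h later. Mice were weighed 1 day after cell injection and again 3 days later (24 h after the third dose). Percent weight gain of treated mice was compared with saline-treated controls on the same schedule.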

[4] = Half life of the compound in water at pH 7 at 25 degC by spectrophotometry; format: physicochemical
Method in brief: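 Compound dissolved in absolute ethanol, then diluted into 0.01 M Tris buffer brought to pH 7 with HCl, 25 °C. Absorbance at λmax followed over hours or days; log absorbance vs time fitted by least squares, rate constant and half-time taken from the slope.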

[5] = Acute toxicity in single ip dosed Swiss mouse assessed as death up to 5 days; format: organism-based; conditions: in vivo
Method in brief: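 Male Swiss mice given one ip dose. LD50 taken as the single dose killing 50% of animals within 5 days.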

Sarcoma-180 [6] = assay: Antitumor activity against mouse Sarcoma 180 cells allografted in Swiss mouse assessed as survival at 10 mg/kg, ip three doses were given at 24 hrs interval starting 24 hrs after allograft injection measured after 5 days; format: functional, organism-based; parameters: dose 10 mg/kg
Method in brief: (§4)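 Swiss mice were injected ip with 10^6 ascitic sarcoma 180 cells. Three daily ip doses followed, the first 24 h after cell injection. The read-out was the number of mice surviving at 5 days, out of 6 treated.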

Sarcoma-180 [7] = assay: Antitumor activity against mouse Sarcoma 180 cells allografted in Swiss mouse assessed as cure at 10 mg/kg, ip three doses were given at 24 hrs interval starting 24 hrs after allograft injection measured after 60 days; format: functional, organism-based; parameters: dose 10 mg/kg
Method in brief: (§5)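 Swiss mice given 10^6 ascitic sarcoma 180 cells ip. Starting 24 h later, three ip doses were given 24 h apart. Controls got isotonic salt solution on the same schedule. A cure was a mouse alive with no evidence of cancer cells 60 days after cell injection, reported per 6 mice.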

[8] = Redox potential of the compound in alcohol-water solution; conditions: buffer
Sarcoma-180 [9] = assay: Antitumor activity against mouse Sarcoma 180 cells allografted in Swiss mouse assessed as survival time at 6 mg/kg, ip three doses were given at 24 hrs interval starting 24 hrs after allograft injection relative to control; format: functional; conditions: route intraperitoneal; method in brief: as §1
Sarcoma-180 [10] = assay: Antitumor activity against mouse Sarcoma 180 cells allografted in Swiss mouse at 6 mg/kg, ip three doses were given at 24 hrs interval starting 24 hrs after allograft injection relative to control; format: functional; conditions: route intraperitoneal; method in brief: as §2
Sarcoma-180 [11] = assay: Antitumor activity against mouse Sarcoma 180 cells allografted in Swiss mouse assessed as weight gain at 6 mg/kg, ip three doses were given at 24 hrs interval starting 24 hrs after allograft injection measured after 3 days relative to control; format: functional; conditions: route intraperitoneal; method in brief: as §3
Sarcoma-180 [12] = assay: Antitumor activity against mouse Sarcoma 180 cells allografted in Swiss mouse assessed as survival at 6 mg/kg, ip three doses were given at 24 hrs interval starting 24 hrs after allograft injection measured after 5 days; format: functional, organism-based; parameters: dose 6 mg/kg; method in brief: as §4
Sarcoma-180 [13] = assay: Antitumor activity against mouse Sarcoma 180 cells allografted in Swiss mouse assessed as cure at 6 mg/kg, ip three doses were given at 24 hrs interval starting 24 hrs after allograft injection measured after 60 days; format: functional, organism-based; parameters: dose 6 mg/kg; method in brief: as §5
Sarcoma-180 [14] = assay: Antitumor activity against mouse Sarcoma 180 cells allografted in Swiss mouse assessed as survival time at 20 mg/kg, ip three doses were given at 24 hrs interval starting 24 hrs after allograft injection relative to control; format: functional; conditions: route intraperitoneal; method in brief: as §1
Sarcoma-180 [15] = assay: Antitumor activity against mouse Sarcoma 180 cells allografted in Swiss mouse at 20 mg/kg, ip three doses were given at 24 hrs interval starting 24 hrs after allograft injection relative to control; format: functional; conditions: route intraperitoneal; method in brief: as §2
Sarcoma-180 [16] = assay: Antitumor activity against mouse Sarcoma 180 cells allografted in Swiss mouse assessed as weight gain at 20 mg/kg, ip three doses were given at 24 hrs interval starting 24 hrs after allograft injection measured after 3 days relative to control; format: functional; conditions: route intraperitoneal; method in brief: as §3
Sarcoma-180 [17] = assay: Antitumor activity against mouse Sarcoma 180 cells allografted in Swiss mouse assessed as survival at 20 mg/kg, ip three doses were given at 24 hrs interval starting 24 hrs after allograft injection measured after 5 days; format: functional, organism-based; parameters: dose 20 mg/kg; method in brief: as §4
Sarcoma-180 [18] = assay: Antitumor activity against mouse Sarcoma 180 cells allografted in Swiss mouse assessed as cure at 20 mg/kg, ip three doses were given at 24 hrs interval starting 24 hrs after allograft injection measured after 60 days; format: functional, organism-based; parameters: dose 20 mg/kg; method in brief: as §5

Row | Compound | Survival (Sarcoma-180 [1]) [days] | T/C (Sarcoma-180 [2]) [%] | Activity (Sarcoma-180 [3]) [%] | half-life [4] [days] | LD50 at 120 h [5] [mg/kg] | Activity (Sarcoma-180 [6]) | Activity (Sarcoma-180 [7]) | Redox potential [8] [V] | Survival (Sarcoma-180 [9]) [days] | T/C (Sarcoma-180 [10]) [%] | Activity (Sarcoma-180 [11]) [%] | Activity (Sarcoma-180 [12]) | Activity (Sarcoma-180 [13]) | Survival (Sarcoma-180 [14]) [days] | T/C (Sarcoma-180 [15]) [%] | Activity (Sarcoma-180 [16]) [%] | Activity (Sarcoma-180 [17]) | Activity (Sarcoma-180 [18])
1 | O=C1C(Cl)=CC(=NCl)C=C1Cl | 25.3 | 220 | -14.2 | 1.67 | 20 | Active | inactive | 0.659 | – | – | – | – | – | – | – | – | – | –
2 | CC1=C/C(=N\c2ccc(N(C)C)cc2)C=CC1=O | – | – | – | 83.8 | 27 | – | – | 0.604 | 18 | 127 | -0.6 | Active | inactive | – | – | – | – | –
3 | CC(=O)Oc1ccc(N=C2C=CC(=O)C=C2)cc1 | – | – | – | – | 90 | – | – | 0.633 | – | – | – | – | – | 19.2 | 130 | -1.5 | Active | inactive
